Measurements from different studies.
Lines come from different studies, so protocols differ.
Target: Inhibitor of nuclear factor kappa-B kinase subunit epsilon (IKBKE, Homo sapiens, UniProt Q14164)
Sequence (Q14164 1-716, as in one of the studies): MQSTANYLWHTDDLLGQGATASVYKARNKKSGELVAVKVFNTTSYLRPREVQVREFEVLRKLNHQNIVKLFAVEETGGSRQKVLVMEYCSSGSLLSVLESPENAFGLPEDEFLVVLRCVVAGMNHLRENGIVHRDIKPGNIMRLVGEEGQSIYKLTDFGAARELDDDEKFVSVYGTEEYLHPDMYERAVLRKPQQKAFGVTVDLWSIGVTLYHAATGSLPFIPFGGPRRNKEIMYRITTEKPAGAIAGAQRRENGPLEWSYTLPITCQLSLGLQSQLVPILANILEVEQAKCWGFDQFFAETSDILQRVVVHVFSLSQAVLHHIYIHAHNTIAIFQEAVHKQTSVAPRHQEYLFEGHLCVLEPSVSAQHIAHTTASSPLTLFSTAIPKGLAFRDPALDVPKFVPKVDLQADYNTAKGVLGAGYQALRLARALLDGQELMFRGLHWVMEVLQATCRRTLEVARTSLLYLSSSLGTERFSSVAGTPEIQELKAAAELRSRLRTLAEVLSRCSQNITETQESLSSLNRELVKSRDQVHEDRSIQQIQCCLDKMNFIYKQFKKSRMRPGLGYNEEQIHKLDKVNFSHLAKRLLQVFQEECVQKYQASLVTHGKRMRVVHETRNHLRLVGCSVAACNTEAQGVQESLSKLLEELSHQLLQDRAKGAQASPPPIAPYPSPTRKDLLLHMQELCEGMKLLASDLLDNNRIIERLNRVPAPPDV

Compound | assay | conditions | measurement | result
Cc1cc(O)c(-c2ccc([C@@H](C)CN(C)C)cc2)c2c1[nH]c(=O)c1sccc12 | enzyme activity, inhibitor | 0.1 µM | inhibition | -7.74%
C=CC(=O)N1CCC([C@@H]2CCNc3c(C(N)=O)c(-c4ccc(Oc5ccccc5)cc4)nn32)CC1 | enzyme activity, inhibitor | 1 µM | inhibition | 1%
C#Cc1cc(-c2cc(Nc3nc(N[C@@H](C)c4ccc(F)cn4)ncc3Cl)n[nH]2)ccc1C=O | enzyme activity, inhibitor | 0.2 µM | inhibition | 14.7%
CO[C@@H]1[C@H](N(C)C(=O)c2ccccc2)C[C@H]2O[C@]1(C)n1c3ccccc3c3c4c(c5c6ccccc6n2c5c31)C(=O)NC4 | enzyme activity, inhibitor | 1 µM | inhibition | 97%
Cc1ccc(NC(=O)c2ccnc(C(F)(F)F)c2)cc1-c1cc(OCCO)nc(N2CCOCC2)c1 | binding | 1 µM | remaining binding | 94%
CCCCC(=O)Nc1ccc(-c2ccc3ncn(CCC)c(=O)c3c2)cn1 | binding, competition with immobilised ligand | 0.5 µM | remaining binding | 93%
CC(C)S(=O)(=O)c1ccc2nccc(Nc3ccc4sc(C5CCCC5)nc4c3)c2c1 | enzyme activity, inhibitor | 1 µM | activity vs control | 113%
COc1ccc2[nH]c3c4[nH]c5ccc(OC)cc5c4c4c(c3c2c1)C(=O)NC4=O | binding | 1 µM | remaining binding | 48%
